Laboratory results published in ChEMBL document CHEMBL3112482, “Nonclassical antifolates, part 5. Benzodiazepine analogs as a new class of DHFR inhibitors: synthesis, antitumor testing and molecular modeling study” (Eur J Med Chem, 2014).

Assays:
Assay type in all cases: functional
[1] = tested on: Cancer cell lines; test: Ratio of 5-FU LC50 to compound LC50 for human prostate cancer cells
In short: (§1)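 Compounds passing the NCI single-dose primary screen were retested across the 60 human tumour cell lines (nine subpanels) over a 5-log dose range. GI50, TGI and LC50 were recorded for each cell line, with 5-fluorouracil run as the reference drug. Subpanel values for compound and 5-FU were then compared.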

[2] = tested on: Cancer cell lines; test: Ratio of 5-FU LC50 to compound LC50 for human ovarian cancer cells; in short: as §1
[3] = tested on: Cancer cell lines; test: Ratio of 5-FU LC50 to compound LC50 for human renal cancer cells; in short: as §1
[4] = tested on: Melanoma cell; test: Ratio of 5-FU LC50 to compound LC50 for human melanoma cells; in short: as §1
[5] = tested on: Leukemia cell; test: Ratio of 5-FU LC50 to compound LC50 for human leukemia cells; in short: as §1
[6] = tested on: Cancer cell lines; test: Ratio of 5-FU TGI to compound TGI for human prostate cancer cells
[7] = tested on: Cancer cell lines; test: Ratio of 5-FU TGI to compound TGI for human breast cancer cells
[8] = tested on: Cancer cell lines; test: Ratio of 5-FU TGI to compound TGI for human renal cancer cells
[9] = tested on: Cancer cell lines; test: Ratio of 5-FU GI50 to compound GI50 for human breast cancer cells; in short: as §1
[10] = tested on: Cancer cell lines; test: Ratio of 5-FU GI50 to compound GI50 for human prostate cancer cells; in short: as §1
[11] = tested on: Cancer cell lines; test: Ratio of 5-FU GI50 to compound GI50 for human CNS cancer cells; in short: as §1

| Compound | RatioLC50 [1] | RatioLC50 [2] | RatioLC50 [3] | RatioLC50 [4] | RatioLC50 [5] | Ratio [6] | Ratio [7] | Ratio [8] | RatioGI50 [9] | RatioGI50 [10] | RatioGI50 [11] |
| --- | --- | --- | --- | --- | --- | --- | --- | --- | --- | --- | --- |
| COc1cc(/C=C2\CCCC3=C(c4cc(OC)c(OC)c(OC)c4)Nc4ccccc4N=C32)cc(OC)c1OC | 11 | 11 | 11 | 11 | 11 | 11 | 11 | 11 | 11 | 11 | 11 |
| COc1cc(/C=C2\CCCc3c2nc(N)nc3-c2cc(OC)c(OC)c(OC)c2)cc(OC)c1OC | 15 | 15 | 15 | 15 | 15 | 15 | 15 | 15 | 15 | 15 | 15 |
| COc1cc(/C=C2\CCCc3c2nc(C)nc3-c2cc(OC)c(OC)c(OC)c2)cc(OC)c1OC | 15 | 15 | 15 | 15 | 15 | 15 | 15 | 15 | 15 | 15 | 15 |
